CSC inhib = cancer stem cell inhibition | cancer stem cell-like cells viability, luminescence | inhibition, % at 7.5 µM | actives 1.1% (n = 300,000); in the data active means inhibition above about 75%; tested in HMLE shEcad cells
Efflux pump mplx = blocks antifungal efflux pumps in multiplex yeast assay; actives 0.44% (n = 330,000); inhibition, % at 10 µM; S. cerevisiae Candida pump triplex, Nile Red efflux;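 active means plate passing quality check with inhibition over a set limit, or well fluorescence over plate mean plus 4 SD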;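 further: Nile Red retained in pooled yeast measured as flow cytometry median fluorescence; 0% = buffer negative control and 100% = Enniatin B positive control; higher means more Nile Red kept so more efflux inhibition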
Mot1-301 SUMO = blocks SUMOylation pathway, rescuing yeast Mot1-301 growth; S. cerevisiae Mot1-301 growth rescue, ATP luminescence, 38.5C; percent above DMSO median, 100 means doubled; growth rescue, % at 18.8 µM; actives 1% (n = 320,000); AID 2716;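 active means every valid replicate shows activation above 250% relative to neutral control wells; inactive means the rest, any valid replicate at or below 250%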;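 further: OY570 slx delta 5 strain wells were the positive control but not used for scaling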
T cruzi inh = T. cruzi replication inhibition. T. cruzi beta-gal in NIH3T3, luminescence, 90 h. actives 1.4% (n = 300,000). inhibition, % (no concentration beside the values);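 active means mean inhibition across valid replicates above about 55%, limit read from the data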;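 further: signal also drops with host cell toxicity which is not excluded here; 0% = plate median of DMSO wells and 100% = zero luminescence signal; higher percent means less beta-gal luminescence so fewer parasites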
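System: mouse NIH/3T3 fibroblasts infected with β-gal-expressing T. cruzi Tulahuen C4 / Input: NIH/3T3 cells, 5,000 per well / Buffer or medium: Low-serum DMEM with 2% FBS / Probe or stimulus: 5000 reporter trypomastigotes per well / Schedule: ≥90 h infection period, 3 h prior cell attachment / Measured by: GalScreen luminescence, 60 min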
WT yeast gro inh = growth inhibition of WT yeast, mitochondrial fusion screen | inhibition, % at 10 µM | mitochondrial fusion phenotypic screen, WT strain | AID 1362 | actives 2.1% (n = 190,000); in the data active means inhibition above about 58%; tested in S. cerevisiae
Beta apoptosis = blocks beta cell apoptosis | INS-1E cytokine-induced death, ATP luminescence, 48 h; percent of positive-control rescue, neutral wells zero | protection from apoptosis, % (no concentration beside the values) | actives 0.8% (n = 300,000);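 active means Every replicate reaches about 75%, or at least half do and their mean reaches it too, limit read from the data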;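 further: 0% = cytokine-treated negative control wells and 100% = positive control rescue; higher means more ATP so stronger rescue from cytokine killing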
Cmpd fluor yeast = compound fluorescence in yeast efflux pump counter-screen | shares compounds with Efflux pump mplx | S. cerevisiae AD/pABC3, flow cytometry | fluorescence ratio to DMSO, % at 10 µM | actives 4% (n = 1,700) | AID 588517;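 active means fluorescence ratio to DMSO above its plate's cutoff, the plate mean ratio plus 5 SD, cut at about 210% in these data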;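 further: unstained yeast with no Nile Red so the signal is compound autofluorescence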
CaMdr1 efflux inh = blocks the Candida albicans Mdr1 efflux pump in yeast | actives 1% (n = 1,700) | inhibition, % at 10 µM | S. cerevisiae AD/CaMDR1, Nile Red efflux, flow cytometry | shares compounds with Efflux pump mplx; in the data active means inhibition above about 26%;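 further: 0% = DMSO vehicle and 100% = reference inhibitor; higher means more Nile Red retained so more efflux inhibition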
CaCdr2 efflux inh = Candida Cdr2 efflux pump inhibition; S. cerevisiae AD/CaCDR2, Nile Red retention, flow cytometry; AID 588520; Nile Red retention ratio vs DMSO, % at 10 µM; shares compounds with Efflux pump mplx; actives 4% (n = 1,700); in the data active means Nile Red retention ratio vs DMSO above about 190%;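 further: higher ratio means more blocking of Cdr2 efflux of the dye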
CaCdr1 efflux inh = inhibitors of Candida albicans Cdr1 efflux pump | S. cerevisiae AD/CaCDR1, Nile Red efflux, flow cytometry | AID 588522 | shares compounds with Efflux pump mplx | actives 1% (n = 1,700) | inhibition, % at 10 µM;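 active means inhibition above the screen-wide mean plus twice its standard deviation, cut at about 32% in these data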
Numbers without * were called inactive; x = not tested or not shown; + = active, no number; ! = a repeat was not active. Most compounds without a hit are left out; they make up all but 4.8% or so of the library.

SMILES | CSC inhib | Efflux pump mplx | Mot1-301 SUMO | T cruzi inh | WT yeast gro inh | Beta apoptosis | Cmpd fluor yeast | CaMdr1 efflux inh | CaCdr2 efflux inh | CaCdr1 efflux inh
CCCCCC[N+](=O)[O-] | -8 | 0 | -22 | x | x | -11 | x | x | x | x
CC12CC[C@H]3[C@@H](CCC4(O)C[C@H](O)CCC34/C=N/NC(=O)c3ccccc3Cl)C1(O)CCC2C1=CC(=O)OC1 (stereo not given in full) | -4 | 0 | -25 | -3 | x | -3 | x | x | x | x
CC(=O)OC1C=CC2[C@H]3Cc4ccc(O)c5c4[C@@]2(CCN3C)C1O5 (stereo not given in full) | x | 0 | x | x | x | x | x | x | x | x
COc1ccc(CCN)cc1OC | -8 | 0 | -4 | -14 | x | -1 | x | x | x | x
CCN(CC)c1ccc(/C=C2\C(=O)NC(=O)N(Cc3ccco3)C2=O)cc1 | -14 | 0.5* | 13 | -11 | -7 | -2 | 82 | 0 | 102 | 0
CCC(=NCCO)c1c(O)n(C2CCCCC2)c(=O)[nH]c1=O | -8 | 0 | 1 | -19 | 0 | -3 | x | x | x | x
CCCCn1c(O)c(C(=O)/C=C/c2c[nH]c3ccccc23)c(=O)[nH]c1=O | -2 | 0 | 6 | -14 | x | x | x | x | x | x
C[C@]12CCC3C(CCC4=CC(O)CC[C@@]43/C=N/O)C1(O)CCC2C1=CC(=O)OC1 (stereo not given in full) | 115* | 20* | 23 | -4 | x | -3 | 102 | 0 | 100 | 0
C/C(=N\N1CCCCC1)c1c(O)[nH]c(=O)[nH]c1=O | -16 | 16* | -36 | -11 | -7 | 1 | 111 | 0 | 103 | 0
C=CC1CN2CCC1CC2c1[nH]c2ccccc2c1CCO (stereo not given) | -7 | 13* | -1 | -11 | 5 | 1 | 89 | 0 | 97 | 0
CC(N)C(=O)OC(C)(C)Cc1ccc(Cl)cc1 (stereo not given) | -5 | 0 | 16 | x | x | -1 | x | x | x | x
CCOC(=O)c1c(C)n(COCCO)c2ccc(O)cc12 | -9 | 7.5* | -23 | 1 | -10 | -3 | 92 | 0 | 91 | 0
COc1ccc(NC(=O)N2CCC3(CC2)OCCO3)cc1OC | 6 | 11* | 8 | -8 | 2 | 7 | 103 | 0 | 108 | 0
O=C(N/N=C/c1c(O)n(Cc2ccco2)c(=O)[nH]c1=O)c1ccccc1O | 7 | 0 | -6 | 1 | x | -3 | x | x | x | x
Nc1ccc2ccc3cccc[n+]3c2c1 | 9 | 3.8* | -26 | 17 | x | 23 | 272* | 4 | 185* | 3
COC(=O)C1=C(c2ccc(C(C)=O)cc2)C[C@@H]2CC[C@H]1N2C(=O)N1CCC(O)CC1 | 0 | 0 | 2 | x | x | -4 | x | x | x | x
Nc1ccc(CCN2CCCC2)cc1 | -8 | 0 | -1 | 5 | x | 3 | x | x | x | x
Cc1ccc(-c2cc(-c3ccc(C)cc3)[n+](-c3ccccc3)c(-c3ccc(C)cc3)c2)cc1 | 48 | 34* | 172 | 49 | x | 122* | 105 | 20 | + | 15
COC(=O)C1=C(c2cccc(C#N)c2)C[C@@H]2CC[C@H]1N2C(=O)NCC1CC1 | -1 | 2.5* | -1 | x | x | -1 | 100 | 0 | 104 | 0
O=C(CCN1CCCCC1)Nc1ccc(Br)cc1C(=O)c1ccccc1 | -5 | 1.4* | 5 | -2 | x | -9 | 102 | 0 | 112 | 0
c1ccc2c(c1)[nH]c1cnccc12 | -12 | 0 | -11 | -16 | 10 | -4 | x | x | x | x
C[n+]1c(-c2ccccc2)cc(-c2ccc(Cl)cc2)cc1-c1ccccc1 | 4 | 0 | -11 | 51 | 7 | 39 | x | x | x | x
C[C@]12CCC3C(CC[C@H]4C[C@@H](O)CC[C@]34C)C1C[C@H](Br)[C@@H]2O (stereo not given in full) | 19 | 0 | 201 | x | x | 6 | x | x | x | x
CCOc1ccccc1CN1C2CCC1CC(c1ccc(C)cc1)C2 (stereo not given) | 57 | 0 | -28 | 45 | x | 19 | x | x | x | x
CCN(CC)C(=O)c1ccc(NC(=O)COc2ccc([N+](=O)[O-])cc2Cl)cc1 | 15 | 19* | -8 | 2 | -2 | 1 | 116 | 0 | 119 | 0
SMILES | CSC inhib | Efflux pump mplx | Mot1-301 SUMO | T cruzi inh | WT yeast gro inh | Beta apoptosis | Cmpd fluor yeast | CaMdr1 efflux inh | CaCdr2 efflux inh | CaCdr1 efflux inh
CC1CCC(NCC(O)c2ccccc2)CC1 (stereo not given) | -3 | 8.2* | -14 | -4 | 5 | -2 | 108 | 0 | 100 | 0
Fc1ccc(CNCCc2ccc3c(c2)OCO3)cc1 | -8 | 0 | -3 | 35 | x | -1 | x | x | x | x
Cc1c2ccncc2c(C)c2c1[nH]c1ccccc12 | 109* | 5.6* | 15 | 52 | 66* | 119* | 118 | 0 | 96 | 0
COC(=O)C1=C(c2cccc(OCc3ccccc3)c2)C[C@@H]2CC[C@H]1N2C(=O)NCc1ccc2[nH]ccc2c1 | 31 | 0 | 16 | x | x | 2 | x | x | x | x
COc1ccc(C2=NCC(=O)N(CC(=O)NCc3ccco3)c3sc4c(c32)CCCC4)cc1 | 3 | 0.8* | 100 | 12 | -6 | -7 | 113 | 0 | 100 | 0
O=C1NC(=O)C(CCc2ccncc2)(CCc2ccncc2)C(=O)N1C1CCCCC1 | -9 | 1.0* | 28 | 8 | -9 | x | 77 | 0 | 121 | 0
CCc1ccc2c(CN3CC=C(c4ccccc4)CC3)cc(=O)oc2c1 | -10 | 10* | 0 | 4 | 28 | 3 | 107 | 0 | 101 | 0
COC(=O)C1=C(c2ccc(OC(F)(F)F)cc2)C[C@@H]2CC[C@H]1N2C(=O)N1CCOCC1 | -17 | 0 | 6 | x | x | -6 | x | x | x | x
O=c1[nH]c(=O)n(CC2CCCO2)c(O)c1/C=C1\C=Nc2ccccc21 (stereo not given) | -9 | 2.6*! | -10 | -14 | 1 | 2 | 103 | 0 | 89 | 0
CC1=CC(=O)OC2CC3OC4C[C@@H](C)C5OC6CC7O[C@]8(C)C/C=C\C9OC%10CC%11OC(CC(C)CO)CC(O)[C@]%11(C)OC%10CC9OC8C[C@]7(C)O[C@]6(C)CCC5OC4C[C@]3(C)OC12 (stereo not given in full) | -3 | 1.4* | 13 | -9 | 20 | 10 | 105 | 0 | 106 | 1

Assay outcomes deposited in PubChem by several laboratories.
